# KCNK3 inh – human KCNK3 channel inhibitors, primary screen, CHO cells, FluxOR thallium flux, B-score. Potassium channel subfamily K member 3 (Homo sapiens), O14649. FluxOR fluorescence; hits give low values. B-score at 10 µM. hit rate 0.84% among 340,000. AID 602410, 2012;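 active = B-score under library mean minus 4 SD, starting fluorescence ratio at most library mean plus 5 SD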;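 also: more negative B-score means stronger inhibition of thallium flux through KCNK3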
# PHOSPHO1 block – PubChem AID 1565. Phosphoethanolamine/phosphocholine phosphatase (Homo sapiens), Q8TCT1. recombinant PHOSPHO1, absorbance phosphatase assay. inhibition, % at 13.3 µM. hit rate 1.1% among 290,000; in the data active = inhibition above about 60%
# hERG rescue – hERG rescue from dofetilide block, primary screen, cell-based, CHO-hERG, FluxOR thallium flux, dofetilide IC70. activation (rescue from dofetilide block), less the hit threshold, % at 10 µM. hit rate 0.51% among 310,000. AID 1511, 2009. dofetilide IC70 present;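 active = activation above the mean of controls blocked by dofetilide plus 5 SD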;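 also: thallium influx through hERG after potassium depolarization seen as dye fluorescence rise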
# KCNQ1 inh – inhibitors of human KCNQ1 channel, primary screen, cell-based, thallium flux, high-throughput; AID 2642, 2010; hit rate 1.3% among 310,000; B-score at 10 µM; CHO-K1 KCNQ1, FluxOR thallium flux fluorescence; hits give high values; Potassium voltage-gated channel subfamily KQT member 1 (Homo sapiens), P51787;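 active = compounds whose thallium flux B-score, printed positive for inhibition, exceeds three library SD while starting fluorescence stays within three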;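 also: channel opened by potassium depolarization with thallium stimulus after 20 min compound exposure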
# KCNQ1 pot – potentiators or activators of KCNQ1 channel, primary screen, cell-based, thallium flux, high-throughput. Potassium voltage-gated channel subfamily KQT member 1 (Homo sapiens), P51787. CHO-K1 KCNQ1, thallium flux FluxOR fluorescence; hits give high values. B-score at 10 µM. hit rate 0.35% among 310,000;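 active = fluorescence ratio B-score, a plate-corrected score, at least three library SD, with initial intensity B-score within 5 SD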
#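 Schedule – 37 °C overnight plating, 90-min dark dye load, 20-min compound pretreatment · System – stable KCNQ1 CHO-K1 line · Probe or stimulus – thallium- and potassium-containing depolarizing buffer · Measured by – kinetic FluxOR fluorescence, 10 s baseline plus 110 s post-stimulus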
# KCNK9 block – KCNK9 potassium channel inhibitors, primary screen, HEK293 cells, thallium flux. FluxOR thallium flux fluorescence; hits give low values. Potassium channel subfamily K member 9 (Homo sapiens), Q9NPC2. AID 488922, 2010. hit rate 1.2% among 310,000. B-score at 10 µM;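 active = ratio B-score over 3 SD below the library mean, with starting fluorescence within 5 SD of its mean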;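 also: negative B-score means less thallium flux so channel inhibition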
# Target sequence (Q9NPC2 whole entry, looked up): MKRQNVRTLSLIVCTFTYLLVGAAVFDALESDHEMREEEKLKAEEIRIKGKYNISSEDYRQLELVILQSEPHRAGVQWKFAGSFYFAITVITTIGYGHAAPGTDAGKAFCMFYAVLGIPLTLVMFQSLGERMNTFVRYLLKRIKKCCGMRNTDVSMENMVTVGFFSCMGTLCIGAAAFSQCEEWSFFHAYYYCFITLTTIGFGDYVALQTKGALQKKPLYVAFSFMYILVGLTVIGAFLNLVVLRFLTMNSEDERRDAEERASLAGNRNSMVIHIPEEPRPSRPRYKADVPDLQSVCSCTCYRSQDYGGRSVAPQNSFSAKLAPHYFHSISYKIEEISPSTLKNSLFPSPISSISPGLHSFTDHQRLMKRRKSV
# KCNK9 inh conf – KCNK9 potassium channel inhibitors, confirmation, HEK293 cells, thallium flux, duplicate. hit rate 43% among 4,900. FluxOR thallium flux fluorescence. AID 492992, 2010. shares compounds with KCNK9 block. inhibition, % at 10 µM;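 active = thallium signal inhibited by more than 5 SD of the compound-free buffer control wells, on both duplicate plates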;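 also: 0% = assay buffer control wells without compound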
# Kir21 sel – mouse Kir2.1 channel inhibition, confirmation, selectivity assay for KCNK9 modulator project, cell-based, HEK293, thallium flux. shares compounds with KCNK9 block. Kir2.1 cells, FluxOR thallium flux fluorescence. inhibition, % at 10 µM. hit rate 4% among 4,900. AID 492993, 2010;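 active = thallium signal drop more than 5 SD beyond the mean of the no-compound control wells, seen in both duplicate plates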;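 also: signal is fluorescence rise after thallium addition divided by baseline fluorescence; plate controls were assay buffer only for no effect and full block by chlorpromazine control for full effect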
# HEK293 Tl ctr – thallium flux in non-induced HEK293 cells, confirmation, counter-screen for KCNK9 inhibitor project, cell-based, second counter screen, non-induced KCNK9-HEK293; shares compounds with KCNK9 block; AID 492997, 2010; hit rate 40% among 4,900; FluxOR thallium flux; inhibition, % at 10 µM;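 active = thallium signal drop beyond 5 SD of the untreated control mean, on both duplicate plates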;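 also: plate controls were buffer only IC0 wells for no effect and SID17386958 at its maximal inhibitory level for full effect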
# Starred values were filed as active, the others as inactive; i = inactive; x = no result shown. Shown are actives, neighbours in structure and some others; about 4% of the full set was active somewhere.
SMILES,KCNK3 inh,PHOSPHO1 block,hERG rescue,KCNQ1 inh,KCNQ1 pot,KCNK9 block,KCNK9 inh conf,Kir21 sel,HEK293 Tl ctr
N/C(=N\c1nc(CSc2ccc(Cl)cc2)cc(=O)[nH]1)Nc1cccc2ccccc12,i,-3.2,-2.9,i,i,i,i,i,i
CCCCn1c(-c2cccc3ccccc23)nc2cc3[nH]c(=O)c(C(C)C)nc3cc21,i,4.0,-7.1,i,i,-11.1*,54.0%*,i,i
S=c1nc(-c2ccc(Cl)cc2)[nH][nH]1,i,28.5,-2.7,i,i,i,x,x,x
N#C/C(C(=O)Nc1ccc(Cl)cc1)=C(/S)Nc1ccccc1,i,-1.0,-2.6,i,i,i,i,i,i
Cc1cc(C(=O)Cn2nc(C(=O)O)c3ccccc3c2=O)c(C)n1-c1ccc(OC(F)F)cc1,i,5.0,-5.0,i,i,i,i,i,i
O=C(COc1ccc2c3c(c(=O)oc2c1)CCC3)N1CCCC1,i,-13.0,-8.6,i,i,i,x,x,x
Fc1ccc(-[n+]2nc(Nc3ccccc3)sc2-c2c3ccccc3cc3ccccc23)cc1,i,-57.3,-21.2,11*,i,-12.2*,34.0%*,i,i
Cc1ccc(C(=O)N2C(=S)C(c3ccc(F)cc3)=NC23CCN(C)CC3)cc1,i,1.1,-16.7,i,i,i,i,i,i
O=C(/C=C/c1ccc(Cl)cc1Cl)N1CCN(c2ccccc2[N+](=O)[O-])CC1,i,7.3,-6.8,i,i,i,x,x,x
Cc1ccc(/C=C2\SC(=S)N(C(Cc3ccccc3)C(=O)O)C2=O)cc1 (configuration not stated),i,0.1,-16.6,i,i,i,i,i,i
COc1cc(NC(=O)C2CCCN(c3ncnc4c3nc3n4CCCCC3)C2)cc(OC)c1OC (configuration not stated),i,47.7,-6.2,i,i,i,x,x,x
COc1cccc(CNC(=O)CC(NC(C)=O)c2ccccc2)c1 (configuration not stated),i,-0.6,-16.1,i,i,i,x,x,x
Cc1occc1-c1nnc(SCC(=O)c2ccc(F)cc2)n1Cc1ccco1,i,-10.5,-12.0,i,i,i,x,x,x
CCOC(=O)c1cnc(-c2ccccc2)nc1N1CCOCC1,i,15.5,-6.8,i,i,i,x,x,x
Cc1ccc(CNC(=O)CN(c2ccc(C(C)C)cc2)S(=O)(=O)c2c(C)noc2C)cc1,i,52.9,-11.3,i,i,i,x,x,x
CC(=O)c1ccc(NC(=S)Nc2ccc3cn[nH]c3c2)cc1,i,-46.5,-16.0,i,i,i,x,x,x
COC(=O)c1[nH]c2ccc(C)cc2c1NC(=O)c1ccccc1[N+](=O)[O-],i,4.9,-8.1,i,i,i,x,x,x
O=C(COC(=O)COc1cccc(C(F)(F)F)c1)Nc1ccc(N2CCOCC2)cc1,i,x,x,x,x,x,x,x,x
